From ChEMBL document CHEMBL1129030, “Potent, selective, orally active 3-oxo-1,4-benzodiazepine GPIIb/IIIa integrin antagonists” (J Med Chem, 1996)
“And” between values parts separate entries of the source, which are not always exact repeats. Equal values may be shown once.

What was measured:
Canis familiaris [1] = assay: Ex vivo inhibition of platelet aggregation in canine whole blood/collagen at a dose of 0.3 mg/kg after i.v. administration at 390 min; assay type: functional; conditions: Canis lupus familiaris, 6.5 h, route intravenous
Summary of the method: (§1)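 Conscious dogs dosed either by intravenous bolus or by short intraduodenal infusion through a catheter, at 0.3–3 mg/kg. Blood was drawn serially for up to 390 min. Platelet aggregation was measured ex vivo in collagen-stimulated canine whole blood. The readouts were maximal % inhibition, time to maximal inhibition, duration of maximal inhibition, and % inhibition at 390 min.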

Canis familiaris [2] = assay: Ex vivo inhibition of platelet aggregation in canine whole blood/collagen at a dose of 0.3 mg/kg after i.d. administration at 390 min; assay type: functional; conditions: Canis lupus familiaris, 6.5 h, route intraduodenal; summary of the method: as §1
[3] = molecular target: Integrin alpha-IIb/beta-3 (Homo sapiens, UniProt P05106+P08514); assay: Inhibition of binding to purified integrin alphaIIb-beta3 of human platelets
Sequence of Integrin alpha-IIb/beta-3 (P05106 27-788 limits assumed): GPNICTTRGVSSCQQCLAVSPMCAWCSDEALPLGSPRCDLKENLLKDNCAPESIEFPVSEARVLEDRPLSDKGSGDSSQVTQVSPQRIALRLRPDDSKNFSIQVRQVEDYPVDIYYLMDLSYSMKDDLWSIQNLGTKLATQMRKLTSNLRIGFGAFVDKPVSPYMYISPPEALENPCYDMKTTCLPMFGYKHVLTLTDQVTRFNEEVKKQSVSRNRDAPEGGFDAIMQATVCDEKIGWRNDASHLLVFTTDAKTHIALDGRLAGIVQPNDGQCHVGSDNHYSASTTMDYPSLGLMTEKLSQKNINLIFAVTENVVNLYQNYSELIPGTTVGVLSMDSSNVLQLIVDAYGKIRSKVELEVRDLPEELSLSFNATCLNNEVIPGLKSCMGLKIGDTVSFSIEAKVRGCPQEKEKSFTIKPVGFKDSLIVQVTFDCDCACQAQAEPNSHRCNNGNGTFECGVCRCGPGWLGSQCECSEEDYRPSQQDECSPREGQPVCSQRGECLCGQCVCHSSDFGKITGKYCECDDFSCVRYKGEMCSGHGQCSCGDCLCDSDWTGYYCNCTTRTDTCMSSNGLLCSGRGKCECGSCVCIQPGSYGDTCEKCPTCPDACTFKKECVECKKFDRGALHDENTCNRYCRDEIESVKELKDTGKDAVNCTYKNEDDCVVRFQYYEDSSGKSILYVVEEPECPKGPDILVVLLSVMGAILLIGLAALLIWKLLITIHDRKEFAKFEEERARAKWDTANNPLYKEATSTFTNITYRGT
Sequence of Integrin alpha-IIb/beta-3 (P08514 32-887 limits assumed): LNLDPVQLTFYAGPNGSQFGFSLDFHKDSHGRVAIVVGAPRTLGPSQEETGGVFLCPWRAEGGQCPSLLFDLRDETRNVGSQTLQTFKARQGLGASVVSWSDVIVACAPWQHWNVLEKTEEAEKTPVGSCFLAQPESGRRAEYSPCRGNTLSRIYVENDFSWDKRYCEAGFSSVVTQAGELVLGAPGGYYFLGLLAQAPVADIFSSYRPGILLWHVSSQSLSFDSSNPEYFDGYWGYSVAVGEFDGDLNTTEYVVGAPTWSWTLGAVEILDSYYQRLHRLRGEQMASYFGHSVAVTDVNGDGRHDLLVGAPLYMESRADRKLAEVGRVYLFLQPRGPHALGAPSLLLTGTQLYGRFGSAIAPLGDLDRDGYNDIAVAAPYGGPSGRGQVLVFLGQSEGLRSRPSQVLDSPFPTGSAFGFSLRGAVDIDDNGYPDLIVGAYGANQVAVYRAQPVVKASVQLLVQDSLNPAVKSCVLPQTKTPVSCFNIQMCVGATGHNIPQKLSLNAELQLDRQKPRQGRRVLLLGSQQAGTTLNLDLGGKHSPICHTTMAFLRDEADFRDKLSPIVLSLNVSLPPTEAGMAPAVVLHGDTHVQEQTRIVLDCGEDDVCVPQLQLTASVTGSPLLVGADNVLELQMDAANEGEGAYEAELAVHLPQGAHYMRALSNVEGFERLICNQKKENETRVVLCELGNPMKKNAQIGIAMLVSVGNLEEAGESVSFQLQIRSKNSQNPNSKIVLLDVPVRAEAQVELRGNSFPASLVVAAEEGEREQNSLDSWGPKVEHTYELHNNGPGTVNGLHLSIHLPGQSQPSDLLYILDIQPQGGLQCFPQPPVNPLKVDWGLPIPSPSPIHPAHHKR
Sequence of Integrin alpha-IIb/beta-3 (P08514 891-1039 limits assumed): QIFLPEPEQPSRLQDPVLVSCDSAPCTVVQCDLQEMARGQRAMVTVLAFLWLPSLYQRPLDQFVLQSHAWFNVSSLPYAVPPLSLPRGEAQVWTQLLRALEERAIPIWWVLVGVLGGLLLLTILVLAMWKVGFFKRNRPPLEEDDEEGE

Canis familiaris [4] = assay: Ex vivo inhibition of platelet aggregation in canine whole blood/collagen at a dose of 0.3 mg/kg after i.v. administration; range is 90-100; assay type: functional; conditions: Canis lupus familiaris, route intravenous; summary of the method: as §1
Canis familiaris [5] = species on record: Canis familiaris; assay: Time required for maximal inhibition of platelet aggregation in canine; assay type: functional, Canis lupus familiaris; summary of the method: as §1
Homo sapiens = species on record: Homo sapiens; assay: In vitro Inhibitory activity against patelet aggregation in human platelet-rich plasma induced by ADP; assay type: functional
Canis familiaris [6] = species on record: Canis familiaris; assay: Duration for maximal inhibition of platelet aggregation in canine; assay type: functional, Canis lupus familiaris; summary of the method: as §1
Canis familiaris [7] = assay: Ex vivo inhibition of platelet aggregation in canine whole blood/collagen at a dose of 3 mg/kg after i.d. administration; range is 90-100; assay type: functional; conditions: Canis lupus familiaris, route intraduodenal; summary of the method: as §1
Canis familiaris [8] = assay: Ex vivo inhibition of platelet aggregation in canine whole blood/collagen at a dose of 0.3 mg/kg after i.d. administration; […]; assay type: functional; conditions: Canis lupus familiaris, route intraduodenal; summary of the method: as §1

Row | SMILES | Ki [3] [nM] | IC50 (Homo sapiens) [nM] | other results
1 | O=C(O)CC1Nc2ccc(C(=O)N3CCC(C4CCNCC4)CC3)cc2CN(CCc2ccccc2)C1=O (configuration not stated) | 1.5 | 20 | inhibition in vivo at 0.3 mg/kg (Canis familiaris [4]): 90%; Time (Canis familiaris [5]): 10 min and 30 min; inhibition in vivo at 0.3 mg/kg (Canis familiaris [8]): 70%; Duration (Canis familiaris [6]): 140 min
2 | CN(C(=O)c1ccc2c(c1)NC(CC(=O)O)C(=O)N(CCc1ccccc1)C2)c1ccc(C(=N)N)cc1 (configuration not stated) | 1.6 | 65 | –
3 | CN(CCCC1CCNCC1)C(=O)c1ccc2c(c1)CN(CCc1ccccc1)C(=O)C(CC(=O)O)N2 (configuration not stated) | 8 | 60 | –
4 | CN1C(=O)c2ccccc2SSc2ccccc2NC(=O)[C@H](CC(=O)O)NC(=O)CNC(=O)[C@@H]1CCCN=C(N)N [SKF-107260] | – | 57 | –

Continued, in another order:

Row | Ki [3] [nM] | IC50 (Homo sapiens) [nM] | SMILES | other results
5 | 4 | 106 | CN1Cc2cc(C(=O)N3CCC(C4CCNCC4)CC3)ccc2NC(CC(=O)O)C1=O (configuration not stated) | inhibition in vivo at 0.3 mg/kg (Canis familiaris [1]): 50%; inhibition in vivo at 0.3 mg/kg (Canis familiaris [2]): 60%; inhibition in vivo at 0.3 mg/kg (Canis familiaris [4]): 90%; Time (Canis familiaris [5]): 5 min and 10 min; Duration (Canis familiaris [6]): 240 min; inhibition in vivo at 3 mg/kg (Canis familiaris [7]): 90%
6 | 26 | 380 | N=C(N)c1cccc(NC(=O)c2ccc3c(c2)CN(CCc2ccccc2)C(=O)C(CC(=O)O)N3)c1 (configuration not stated) | –
7 | 2.8 | – | N=C(N)c1ccc(NC(=O)c2ccc3c(c2)NC(CC(=O)O)C(=O)N(CCc2ccccc2)C3)cc1 (configuration not stated) | –
